Converted amounts (≈) assume the structure as drawn.
Key:
Assay type in all cases: functional
[1] = test system: Mycobacterium tuberculosis; test: Antimycobacterial activity against Mycobacterium tuberculosis CNCTC My 331/88 after 14 days by microdilution method; conditions: CNCTC My 331/88, 336 h
In short: (§1)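 Strains from the Czech National Collection of Type Cultures, tested by dilution micromethod in Šula semisynthetic medium. Incubated at 37 °C and read at 14 and 21 days. MIC is the lowest concentration inhibiting growth.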

[2] = test system: Mycobacterium tuberculosis; test: Antimycobacterial activity against Mycobacterium tuberculosis CNCTC My 331/88 after 21 days by microdilution method; conditions: CNCTC My 331/88, 504 h; in short: as §1
[3] = test system: Mycobacterium avium; test: Antimycobacterial activity against Mycobacterium avium CNCTC My 330/88 after 14 days by microdilution method; conditions: CNCTC My 330/88, 336 h; in short: as §1
[4] = test system: Mycobacterium avium; test: Antimycobacterial activity against Mycobacterium avium CNCTC My 330/88 after 21 days by microdilution method; conditions: CNCTC My 330/88, 504 h; in short: as §1
[5] = test system: Mycobacterium kansasii; test: Antimycobacterial activity against Mycobacterium kansasii CNCTC My 235/80 after 14 days by microdilution method; conditions: CNCTC My 235/80, 336 h; in short: as §1
[6] = test system: Mycobacterium kansasii; test: Antimycobacterial activity against Mycobacterium kansasii CNCTC My 235/80 after 21 days by microdilution method; conditions: CNCTC My 235/80, 504 h; in short: as §1
[7] = test system: Mycobacterium kansasii; test: Antimycobacterial activity against Mycobacterium kansasii 6509/96 after 14 days by microdilution method; conditions: 6509/96, 336 h
In short: (§2)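 Clinical isolate that, unlike the standard strain, is not isoniazid-resistant. Tested by dilution micromethod in Šula semisynthetic medium, with compounds added in DMSO at final 1000 down to 0.25 µmol/L in twofold steps. Löwenstein-Jensen plate used as inoculum sterility and growth control. Incubated at 37 °C and read at 14 and 21 days. MIC is the lowest concentration inhibiting growth.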

[8] = test system: Mycobacterium kansasii; test: Antimycobacterial activity against Mycobacterium kansasii 6509/96 after 21 days by microdilution method; conditions: 6509/96, 504 h; in short: as §2

Row | Compound | MIC [1] [µM] | MIC [2] [µM] | MIC [3] [µM] | MIC [4] [µM] | MIC [5] [µM] | MIC [6] [µM] | MIC [7] [µM] | MIC [8] [µM]
1 | CCC(C)c1ccc(-n2c(=O)oc3ccc(Cl)cc3c2=O)cc1 (centres undefined) | 4 (≈ 1.32 µg/mL) | 8 (≈ 2.64 µg/mL) | 32 (≈ 10.6 µg/mL) | 32 (≈ 10.6 µg/mL) | 16 (≈ 5.28 µg/mL) | 16 (≈ 5.28 µg/mL) | 16 (≈ 5.28 µg/mL) | 16 (≈ 5.28 µg/mL)
2 | Cc1ccc(-n2c(=S)oc3ccc(Br)cc3c2=S)cc1 | 0.5 (≈ 0.182 µg/mL) | 1 (≈ 0.364 µg/mL) | 15 (≈ 5.46 µg/mL) | 30 (≈ 10.9 µg/mL) | 4 (≈ 1.46 µg/mL) | 4 (≈ 1.46 µg/mL) | 4 (≈ 1.46 µg/mL) | 4 (≈ 1.46 µg/mL)
3 | CC(C)(C)c1ccc(-n2c(=O)oc3cc(Cl)ccc3c2=S)cc1 | 2 (≈ 0.692 µg/mL) | 2 (≈ 0.692 µg/mL) | 4 (≈ 1.38 µg/mL) | 8 (≈ 2.77 µg/mL) | 4 (≈ 1.38 µg/mL) | 8 (≈ 2.77 µg/mL) | 2 (≈ 0.692 µg/mL) | 4 (≈ 1.38 µg/mL)
4 | CC(C)(C)c1ccc(-n2c(=S)oc3ccc(F)cc3c2=S)cc1 | 0.5 (≈ 0.173 µg/mL) | 0.5 (≈ 0.173 µg/mL) | 0.5 (≈ 0.173 µg/mL) | 1 (≈ 0.345 µg/mL) | 8 (≈ 2.76 µg/mL) | 8 (≈ 2.76 µg/mL) | 4 (≈ 1.38 µg/mL) | 8 (≈ 2.76 µg/mL)
5 | CCc1ccc(-n2c(=O)oc3ccc(Br)cc3c2=O)cc1 | 8 (≈ 2.77 µg/mL) | 8 (≈ 2.77 µg/mL) | 32 (≈ 11.1 µg/mL) | 32 (≈ 11.1 µg/mL) | 8 (≈ 2.77 µg/mL) | 16 (≈ 5.54 µg/mL) | 16 (≈ 5.54 µg/mL) | 16 (≈ 5.54 µg/mL)
6 | CC(C)(C)c1ccc(-n2c(=S)oc3ccc(Cl)cc3c2=S)cc1 | 0.25 (≈ 0.0905 µg/mL) | 0.5 (≈ 0.181 µg/mL) | 1 (≈ 0.362 µg/mL) | 2 (≈ 0.724 µg/mL) | 8 (≈ 2.9 µg/mL) | 8 (≈ 2.9 µg/mL) | 8 (≈ 2.9 µg/mL) | 8 (≈ 2.9 µg/mL)
7 | CC(C)c1ccc(-n2c(=O)oc3ccc(Cl)cc3c2=O)cc1 | 4 (≈ 1.26 µg/mL) | 8 (≈ 2.53 µg/mL) | 32 (≈ 10.1 µg/mL) | 32 (≈ 10.1 µg/mL) | 8 (≈ 2.53 µg/mL) | 16 (≈ 5.05 µg/mL) | 8 (≈ 2.53 µg/mL) | 16 (≈ 5.05 µg/mL)
8 | CC(C)(C)c1ccc(-n2c(=O)oc3ccc(F)cc3c2=O)cc1 | 16 (≈ 5.01 µg/mL) | 16 (≈ 5.01 µg/mL) | 16 (≈ 5.01 µg/mL) | 16 (≈ 5.01 µg/mL) | 16 (≈ 5.01 µg/mL) | 16 (≈ 5.01 µg/mL) | 8 (≈ 2.51 µg/mL) | 16 (≈ 5.01 µg/mL)
9 | CCC(C)c1ccc(-n2c(=O)oc3cc(C)ccc3c2=S)cc1 (centres undefined) | 0.25 (≈ 0.0814 µg/mL) | 0.5 (≈ 0.163 µg/mL) | 0.5 (≈ 0.163 µg/mL) | 0.5 (≈ 0.163 µg/mL) | 1 (≈ 0.325 µg/mL) | 2 (≈ 0.651 µg/mL) | 0.5 (≈ 0.163 µg/mL) | 1 (≈ 0.325 µg/mL)
10 | CCC(C)c1ccc(-n2c(=O)oc3ccc(Cl)cc3c2=S)cc1 (centres undefined) | 0.5 (≈ 0.173 µg/mL) | 1 (≈ 0.346 µg/mL) | 32 (≈ 11.1 µg/mL) | 32 (≈ 11.1 µg/mL) | 8 (≈ 2.77 µg/mL) | 8 (≈ 2.77 µg/mL) | 4 (≈ 1.38 µg/mL) | 8 (≈ 2.77 µg/mL)
11 | CCc1ccc(-n2c(=S)oc3ccc(Br)cc3c2=S)cc1 | 1 (≈ 0.378 µg/mL) | 2 (≈ 0.757 µg/mL) | 62.5 (≈ 23.6 µg/mL) | 62.5 (≈ 23.6 µg/mL) | 8 (≈ 3.03 µg/mL) | 16 (≈ 6.05 µg/mL) | 4 (≈ 1.51 µg/mL) | 8 (≈ 3.03 µg/mL)
12 | CCc1ccc(-n2c(=S)oc3ccc(Cl)cc3c2=S)cc1 | 0.5 (≈ 0.167 µg/mL) | 0.5 (≈ 0.167 µg/mL) | 8 (≈ 2.67 µg/mL) | 16 (≈ 5.34 µg/mL) | 8 (≈ 2.67 µg/mL) | 8 (≈ 2.67 µg/mL) | 4 (≈ 1.34 µg/mL) | 6 (≈ 2 µg/mL)
13 | CCC(C)c1ccc(-n2c(=S)oc3cc(Cl)ccc3c2=S)cc1 (centres undefined) | 1 (≈ 0.362 µg/mL) | 1 (≈ 0.362 µg/mL) | 4 (≈ 1.45 µg/mL) | 8 (≈ 2.9 µg/mL) | 4 (≈ 1.45 µg/mL) | 8 (≈ 2.9 µg/mL) | 1 (≈ 0.362 µg/mL) | 2 (≈ 0.724 µg/mL)
14 | CCC(C)c1ccc(-n2c(=O)oc3cc(Cl)ccc3c2=S)cc1 (centres undefined) | 1 (≈ 0.346 µg/mL) | 2 (≈ 0.692 µg/mL) | 8 (≈ 2.77 µg/mL) | 8 (≈ 2.77 µg/mL) | 4 (≈ 1.38 µg/mL) | 8 (≈ 2.77 µg/mL) | 1 (≈ 0.346 µg/mL) | 2 (≈ 0.692 µg/mL)
15 | CC(C)c1ccc(-n2c(=O)oc3ccc(F)cc3c2=S)cc1 | 0.25 (≈ 0.0788 µg/mL) | 0.5 (≈ 0.158 µg/mL) | 0.5 (≈ 0.158 µg/mL) | 1 (≈ 0.315 µg/mL) | 2 (≈ 0.631 µg/mL) | 4 (≈ 1.26 µg/mL) | 4 (≈ 1.26 µg/mL) | 4 (≈ 1.26 µg/mL)
16 | CCC(C)c1ccc(-n2c(=O)oc3ccc(F)cc3c2=S)cc1 (centres undefined) | 0.25 (≈ 0.0823 µg/mL) | 0.5 (≈ 0.165 µg/mL) | 1 (≈ 0.329 µg/mL) | 1 (≈ 0.329 µg/mL) | 4 (≈ 1.32 µg/mL) | 4 (≈ 1.32 µg/mL) | 2 (≈ 0.659 µg/mL) | 4 (≈ 1.32 µg/mL)
17 | CC(C)(C)c1ccc(-n2c(=O)oc3ccc(F)cc3c2=S)cc1 | 0.25 (≈ 0.0823 µg/mL) | 0.5 (≈ 0.165 µg/mL) | 0.5 (≈ 0.165 µg/mL) | 1 (≈ 0.329 µg/mL) | 4 (≈ 1.32 µg/mL) | 8 (≈ 2.64 µg/mL) | 8 (≈ 2.64 µg/mL) | 8 (≈ 2.64 µg/mL)
18 | Cc1ccc(-n2c(=O)oc3ccc(Br)cc3c2=S)cc1 | 0.5 (≈ 0.174 µg/mL) | 1 (≈ 0.348 µg/mL) | 32 (≈ 11.1 µg/mL) | 32 (≈ 11.1 µg/mL) | 2 (≈ 0.696 µg/mL) | 4 (≈ 1.39 µg/mL) | 2 (≈ 0.696 µg/mL) | 4 (≈ 1.39 µg/mL)
19 | CC(C)c1ccc(-n2c(=O)oc3ccc(F)cc3c2=O)cc1 | 8 (≈ 2.39 µg/mL) | 8 (≈ 2.39 µg/mL) | 8 (≈ 2.39 µg/mL) | 16 (≈ 4.79 µg/mL) | 8 (≈ 2.39 µg/mL) | 8 (≈ 2.39 µg/mL) | 8 (≈ 2.39 µg/mL) | 16 (≈ 4.79 µg/mL)
20 | CCCCc1ccc(-n2c(=S)oc3ccc(Cl)cc3c2=S)cc1 | 2 (≈ 0.724 µg/mL) | 4 (≈ 1.45 µg/mL) | 8 (≈ 2.9 µg/mL) | 16 (≈ 5.79 µg/mL) | 8 (≈ 2.9 µg/mL) | 8 (≈ 2.9 µg/mL) | 8 (≈ 2.9 µg/mL) | 8 (≈ 2.9 µg/mL)
21 | CC(C)c1ccc(-n2c(=O)oc3ccc(Br)cc3c2=O)cc1 | 2 (≈ 0.72 µg/mL) | 4 (≈ 1.44 µg/mL) | 8 (≈ 2.88 µg/mL) | 16 (≈ 5.76 µg/mL) | 8 (≈ 2.88 µg/mL) | 8 (≈ 2.88 µg/mL) | 4 (≈ 1.44 µg/mL) | 8 (≈ 2.88 µg/mL)
22 | CCC(C)c1ccc(-n2c(=S)oc3ccc(Cl)cc3c2=S)cc1 (centres undefined) | 1 (≈ 0.362 µg/mL) | 2 (≈ 0.724 µg/mL) | 16 (≈ 5.79 µg/mL) | 32 (≈ 11.6 µg/mL) | 8 (≈ 2.9 µg/mL) | 16 (≈ 5.79 µg/mL) | 4 (≈ 1.45 µg/mL) | 8 (≈ 2.9 µg/mL)
23 | CC(C)c1ccc(-n2c(=S)oc3cc(Cl)ccc3c2=S)cc1 | 0.5 (≈ 0.174 µg/mL) | 1 (≈ 0.348 µg/mL) | 8 (≈ 2.78 µg/mL) | 8 (≈ 2.78 µg/mL) | 4 (≈ 1.39 µg/mL) | 8 (≈ 2.78 µg/mL) | 4 (≈ 1.39 µg/mL) | 4 (≈ 1.39 µg/mL)
24 | CC(C)c1ccc(-n2c(=O)oc3cc(Cl)ccc3c2=S)cc1 | 0.5 (≈ 0.166 µg/mL) | 1 (≈ 0.332 µg/mL) | 8 (≈ 2.65 µg/mL) | 8 (≈ 2.65 µg/mL) | 8 (≈ 2.65 µg/mL) | 8 (≈ 2.65 µg/mL) | 4 (≈ 1.33 µg/mL) | 8 (≈ 2.65 µg/mL)
25 | Cc1ccc2c(=O)n(-c3ccc(C(C)C)cc3)c(=O)oc2c1 |  |  |  |  |  |  | 32 (≈ 9.45 µg/mL) | 
26 | Cc1ccc(-n2c(=O)oc3ccc(Br)cc3c2=O)cc1 | 16 (≈ 5.31 µg/mL) | 16 (≈ 5.31 µg/mL) | 31 (≈ 10.3 µg/mL) | 31 (≈ 10.3 µg/mL) |  | 62 (≈ 20.6 µg/mL) |  | 
27 | CCC(C)c1ccc(-n2c(=O)oc3cc(C)ccc3c2=O)cc1 (centres undefined) |  |  |  |  |  |  | 32 (≈ 9.9 µg/mL) | 

— ChEMBL document CHEMBL1287747, “Highly active antimycobacterial derivatives of benzoxazine” (2010)
